Screening results (PubChem)
The list is not random: actives were taken first. Their share in the collection is about 2.6%.
T cell HTS: modulators of CD8 T cell-vesicle binding, primary screen, mouse 2C CD8+ T cells, flow cytometry | 0.068% of 330,000 active | response (vesicle binding), % at 7 µM | 2C CD8+ T cell-vesicle binding; hits give low values;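 active = response, share of CD8 T cells binding vesicles, and their 90th percentile fluorescence all below set limits, cut at about 80% in these data, passing the limit was not always enough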;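 note: values below 100% mean blocked vesicle binding to the CD8+ T cells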
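Benchmarks: naked versus QL9-loaded vesicles / Assay system: purified 2C TCR transgenic mouse naive CD8+ T cells / Technique: high-throughput flow cytometry with anti-B7-1 and anti-CD8 staining / Timing: Cell–vesicle co-incubation 1.5 h at 37 °C, staining 20 min on ice / Read-out: percent CD8+ FL2 mean versus row control / Probe or stimulus: QL9-loaded Drosophila micro-vesicles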
SKN-1 inh: suppressors of acrylamide-induced Pgst-4::GFP reporter in worms, primary screen, SKN-1 inhibitor project, whole organism, uHTS, GFP/RFP fluorescence ratio, strain VP596; C. elegans VP596 Pgst-4::GFP/RFP ratio, 24 h; inhibition, % at 21.8 µM; 0.49% of 360,000 active;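 active = interference check ratio from 0.5 to 1.5 plus GFP to RFP signal ratio inhibition reaching or exceeding a fixed threshold, cut at about 30% in these data, passing the limit was not always enough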
Myeloid diff 2: induction of myeloid progenitor differentiation, primary screen, cell-based, flow cytometry, MLPCN library; calls only at 10 µM; 1% of 360,000 active; ER-HoxA9 myeloid progenitors, lysozyme-GFP differentiation;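 active = normalized GFP-positive differentiation at or above the plate's own cutoff, the solvent-only control mean plus 3 SD; inconclusive = no clear call, values can overlap the other calls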;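 note: cells exposed to compound for four days before flow analysis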
GRK2 aptamer HTS: compounds blocking aptamer binding on GRK2 – biochemical, human GRK2, bead flow cytometry, HTS, primary screen. Beta-adrenergic receptor kinase 1 (Homo sapiens), P25098. AID 488847, 2010. inhibition of aptamer binding, % at 10 µM. FAM-aptamer displacement from GRK2. 0.59% of 330,000 active;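 active = inhibition of aptamer binding above 40%, roughly 3 SD of noise, on plates passing a quality check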;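 note: median bead fluorescence of bound FAM aptamer so fluorescent compounds give negative values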
Rce1 inhib: yeast Rce1p protease inhibitors, primary screen, biochemical, fluorescence, cell-free homogeneous; CAAX prenyl protease 2 (Saccharomyces cerevisiae (strain ATCC 204508 / S288c)), Q03530; yeast membranes, quenched prenylated peptide cleavage fluorescence; calls only; 0.27% of 290,000 active; AID 2563, 2010;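 active = fall in fluorescence gain of 50% or more versus controls, with final raw signal at or below 3038400; inconclusive = same 50% fall but final raw signal above 3038400; inactive = fall in fluorescence gain under 50%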;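 note: plate controls were neutral control wells for no effect and wells lacking membranes for full effect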
Target sequence (Q03530 whole entry, looked up): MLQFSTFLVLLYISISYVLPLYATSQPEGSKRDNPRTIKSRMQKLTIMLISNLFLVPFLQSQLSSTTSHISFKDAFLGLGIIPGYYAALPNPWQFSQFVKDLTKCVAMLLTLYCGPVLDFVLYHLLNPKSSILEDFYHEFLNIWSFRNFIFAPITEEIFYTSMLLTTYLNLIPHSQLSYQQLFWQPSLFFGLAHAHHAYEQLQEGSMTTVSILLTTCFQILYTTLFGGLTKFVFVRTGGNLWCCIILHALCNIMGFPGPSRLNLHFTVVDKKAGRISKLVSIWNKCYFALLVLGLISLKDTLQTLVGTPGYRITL
Rin1 Abl inh: inhibitors of Rin1-Abl protein binding, primary screen, biochemical, TR-FRET | inhibition, % at 7.35 µM | 0.4% of 360,000 active | Tyrosine-protein kinase ABL1 (Homo sapiens) + Ras and Rab interactor 1 (Homo sapiens), … | AID 588664, 2011; in the data active = inhibition above about 5%, passing the limit was not always enough
GRK2 inh confirm: GRK2 aptamer-displacing inhibitors, retest, confirmation, biochemical, cherry pick 1, bead flow cytometry; shares compounds with GRK2 aptamer HTS; aptamer displacement, % at 10 µM; 4% of 2,000 active; bead-bound GRK2, FAM-aptamer displacement; AID 504451, 2011;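 active = aptamer displacement above 40%, near three times the noise of non-fluorescent compounds, on plates passing quality checks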;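 note: negative values mostly reflect intrinsic compound fluorescence rather than true enhancement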
Aptamer quench SP: aptamer fluorescence quenching in GRK2 counter-screen; shares compounds with GRK2 aptamer HTS; Carboxyfluorescein RNA aptamer on beads, flow cytometry quenching; hits give low values; fluorescence response (% of DMSO), % at 10 µM; 2,000 tested, under 10 active; AID 504580;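 active = compounds that quench the bead-bound fluorescent RNA probe, cutting fluorescence to under half of the solvent control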;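 note: counterscreen run without GRK2 so only probe quenching by compound is measured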
GRK2 CP2: GRK2 aptamer-displacing inhibitors, hit retest, confirmation, biochemical, cherry pick 2, bead flow cytometry | shares compounds with GRK2 aptamer HTS | bead-bound GRK2, FAM-aptamer displacement | inhibition of aptamer binding, % at 10 µM | 360 tested, under 10 active;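 active = inhibition of aptamer binding above 40%, about triple the noise seen with nonglowing compounds, on plates passing quality control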;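 note: negative values mostly come from compounds that fluoresce themselves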
FAM quench SP: aptamer fluorescence quenching in GRK2 counter-screen; fluorescence response vs DMSO, % at 10 µM; carboxyfluorescein RNA aptamer beads, flow cytometry quenching; hits give low values; shares compounds with GRK2 aptamer HTS; AID 588494; 360 tested, under 10 active;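 active = response vs DMSO under 50%, meaning signal dropped by over half, treated as fluorescence quencher; inconclusive = no clear call, values can overlap the other calls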;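 note: labelled aptamer on streptavidin beads without GRK2 as a quench counter-screen; 100% = bead fluorescence of DMSO wells and lower means quenching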
* marks the source's active call; other numbers are inactive results; i = inactive; ? = inconclusive; / = not tested or not shown; + = active, no number.

SMILES | T cell HTS | SKN-1 inh | Myeloid diff 2 | GRK2 aptamer HTS | Rce1 inhib | Rin1 Abl inh | GRK2 inh confirm | Aptamer quench SP | others
COc1cc(NC(C(=O)Nc2cccc(C(C)=O)c2)c2ccccc2)cc(OC)c1OC (centres undefined) | 221 | -3 | i | 76* | i | -2 | / | / | GRK2 CP2=13;FAM quench SP=105
Cc1ccc(C)c(NC(=S)NC23CN4CN(CN(C4)C2)C3)c1 | 732 | 4 | i | 0 | i | 1 | / | /
O=C(c1ccc(S(=O)(=O)Nc2ccccc2F)cc1)N1CCC1 | 398 | 14 | i | 1 | i | -2 | / | /
COc1ccc(OC)c(-n2c(SC)nnc2-c2c[nH]c3ccccc23)c1 | 249 | 3 | i | 100* | i | 0 | -3 | 99
CCN1C(=O)/C(=C\c2ccc(-c3cccc(C(=O)OC)c3)o2)SC1=Nc1ccc(C(=O)O)cc1 | 539 | / | / | 2 | i | / | / | /
c1ccc(Cn2ncc3ccccc32)cc1 | 192 | 1 | i | 26 | i | -1 | 2 | 98
C(#Cc1ccccc1)C[N+]1(CC#Cc2ccccc2)CCCC1 | 480 | 5 | ? | 0 | i | -3 | / | /
CCCCCn1nc(C(=O)OCc2nnc(-c3ccccc3)o2)c2ccccc2c1=O | 160 | -10 | i | 0 | i | 4 | / | /
CO/N=C/C(=N\Nc1cc(OC)cc(OC)c1)C(=O)c1ccccc1 | 200 | 7 | i | 2 | i | 1 | / | /
O=C(COC(=O)CNC(=O)c1ccccc1)Nc1nnc(-c2ccccc2)o1 | 252 | 4 | i | 0 | i | -1 | -1 | 96
CC(=O)N(c1ccc(N(C(C)=O)S(=O)(=O)c2cccs2)cc1)S(=O)(=O)c1cccs1 | 323 | -4 | i | 53* | i | -1 | -2 | 100
Cc1ccc(-n2ncc3c(SCC(=O)NNC(=O)C(C)C)ncnc32)cc1 | 163 | -4 | i | 97* | i | 2 | -1 | 100
O=C1/C(=C\c2ccc(-c3ccccc3Cl)o2)SC(=S)N1CC1CCCO1 (centres undefined) | 142 | 3 | i | 51* | i | 3 | 36 | 108
O=C(CCc1ccccc1)NC1(Cc2ccccc2)CCN(CCCc2ccccc2)C1=O (centres undefined) | 206 | -5 | i | 0 | / | 2 | / | /
O=C(CN(Cc1ccccc1)S(=O)(=O)c1ccc(F)cc1)NCCC1=CCCCC1 | 515 | -2 | i | 0 | i | 3 | / | /
Cc1ccccc1NS(=O)(=O)c1ccc(C(=O)NCC(c2ccco2)N(C)C)cc1 (centres undefined) | 203 | 6 | i | 0 | i | 3 | / | /
O=c1c2ccccc2nc2c3ccccc3c(NCCO)nn12 | 318 | 3 | i | 2 | i | -5 | / | /
Cc1cc(C)cc(C(=O)Nc2cccnc2)c1 | 315 | 20 | i | 82* | i | 0 | -2 | 99
O=C(O)c1cc(N=Nc2c(O)ccc3ccccc23)cc(C(=O)O)c1 | / | 33 | i | / | / | -2 | / | /
CCOc1ccc(C(=O)OCC(=O)NC2CCCC2)cc1OCC | 104 | 9 | i | 0 | i | 0 | / | /
CC12OC1C1(O)CCCC1=CC2=O (centres undefined) | 413 | / | / | 3 | i | / | / | /
COc1ccc(-n2c(C)cc(C(=O)COC(=O)Cc3n[nH]c(=O)c4ccccc34)c2C)cc1 | 159 | -2 | ? | 0 | i | -4 | / | /
COc1ccc(OC)c(N(C(=O)c2snc(C(N)=O)c2N)C(C(=O)NCC2CCCO2)c2ccc3ncccc3c2)c1 (centres undefined) | 200 | -26 | i | 50* | i | 0 | 7 | 102
COc1ccc(NC(=O)C2c3ccccc3OCC(=O)N2CC(F)(F)F)cc1 (centres undefined) | / | -2 | i | / | / | / | / | /
N#CCc1ccc(NS(=O)(=O)c2ccc(C3CCCCC3)cc2)cc1 | 567 | 11 | i | 78* | i | -1 | 1 | 97
SMILES | T cell HTS | SKN-1 inh | Myeloid diff 2 | GRK2 aptamer HTS | Rce1 inhib | Rin1 Abl inh | GRK2 inh confirm | Aptamer quench SP | others
COc1ccc(N(C(=O)c2ccco2)S(=O)(=O)c2cccs2)cc1 | 308 | 14 | i | 98* | i | -2 | -1 | 97
COc1ccc(CC2S/C(=N/N=C/c3ccc(O)cc3)NC2=O)cc1 (centres undefined) | 159 | -7 | i | 100* | i | 0 | 1 | 96
Cc1ccc2nc(SCC(=O)c3c[nH]c4ccccc34)[nH]c2c1 | 269 | 2 | + | 58* | i | 5 | -1 | 107
CCOc1ccc(NC2CCCCC2NS(=O)(=O)c2ccccc2)cc1 (centres undefined) | 403 | 10 | i | 49* | i | 5 | 1 | 94
O=C(CSc1ncccn1)NC1CCCC1 | / | 7 | i | / | / | -1 | / | /
CC1(C(=O)NS(=O)(=O)c2ccccc2Cl)CCN1C(=O)Cc1cccc2ccccc12 (centres undefined) | / | 14 | i | / | / | 0 | / | /
CSc1nc2sc3c(c2c(=O)n1C)CCC3 | 138 | 0 | i | 1 | i | -1 | / | / | GRK2 CP2=-69;FAM quench SP=98
COc1ccc(-c2cc(C3CCN(C(=O)OC(C)(C)C)CC3)[nH]n2)cc1 | 156 | 7 | i | / | i | 0 | / | /
CCN(C(=O)COC(=O)c1ccc(F)c(S(=O)(=O)N2CCOCC2)c1)C1CCS(=O)(=O)C1 (centres undefined) | 298 | 3 | i | 0 | i | -2 | / | /
COCCN1CCn2c(nc3cc(NC(=O)Cn4nc(C)c5ccccc5c4=O)ccc32)C1 | 214 | 16 | i | 0 | i | 0 | / | /
